Reference: ChEMBL document CHEMBL4152278 (Eur J Med Chem, 2018)
Activity calls are given as the source filed them.

What was measured:
Influenza A virus [1] = assay: Antiviral activity against Influenza A virus (A/WSN/1933(H1N1)) infected in BALB/c mouse assessed as protection against virus-induced infection at 48 umol/kg/day administered via oral gavage for 5 days; type: functional, organism-based
How it was run: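 Female BALB/c mice (4–5 weeks old), 10 per group. Drug was given by oral gavage twice daily for 5 days at 48 μmol/kg/day. Intranasal challenge with 10 MLD50 of A/WSN/1933 (H1N1) 4 h after the first dose. PBS placebo on the same schedule. Survival was observed daily and compared by log-rank (Mantel–Cox) test.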

Influenza A virus [2] = assay: Antiviral activity against Influenza A virus (A/WSN/1933(H1N1)) infected in MDCK cells expressing wild type neuraminidase assessed as protection against virus-induced cytopathic effect after 48 hrs by CellTiter96 aqueous non-radioactive cell proliferation assay; type: functional, organism-based
How it was run: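 Virus at 100 TCID50 was premixed with inhibitor at varied concentrations, then added to MDCK cells (1×10^5 cells/mL). Cells were held 48 h at 37 °C under 5% CO2. Cytopathic effect was read as MTS absorbance at 490 nm after 15 min. EC50 was taken from a curve fit of percent CPE versus concentration.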

Influenza A virus [3] = assay: Antiviral activity against Influenza A virus (A/WSN/1933(H1N1)) infected in BALB/c mouse assessed as mouse survival rate at 1.2 umol/kg/day administered intranasally for 5 days and measured at day 21 relative to control; type: functional; conditions: inhaled or nasal
[4] = Cytotoxicity against MDCK cells after 48 hrs by CellTiter96 aqueous non-radioactive cell proliferation assay; type: cell-based, Canis lupus familiaris; conditions: dog
[5] = Half life in rat plasma by HPLC method; type: ADME, cell-free
How it was run: (§1)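 A 20 mM DMSO stock was diluted to 1 mM in buffer (50 mM HCl/KCl pH 1.3, acetate pH 4.1, phosphate pH 7.4 at 50 or 10 mM, borate pH 9.1, glycine pH 9.2), rat plasma or […]. Mixtures were shaken at 1000 rpm, 37 °C, and sampled over time for reversed-phase HPLC (214 or 254 nm). Half-life came from a pseudo-first-order fit; remaining parent was assessed at 96 h. Three runs for ZA derivatives, single for GOC derivatives.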

[6] = Half life in 10 mM phosphate buffer at pH 7.4 by HPLC method; type: physicochemical; how it was run: as §1
[7] = Drug uptake in MDCK cells at 100 uM after 48 hrs by LC-MS analysis; type: ADME, cell-based, Canis lupus familiaris; conditions: dog
How it was run: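 MDCK cells (2.5×10^6, grown overnight) were exposed to compound at 100 µM final in 2% FBS medium for 48 h, with a DMSO mock. Cells were washed, lysed in RIPA, methanol-precipitated at −80 °C and filtered (10 kDa cutoff). Parent and hydrolysis product were quantified by LC–MS/MS against calibration curves (0.03–300 µM) spiked into mock lysate.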

[8] = Half life in glycine buffer at pH 9.2 by HPLC method; type: physicochemical; how it was run: as §1
[9] = Half life in rabbit plasma by HPLC method; type: ADME, cell-free, Oryctolagus cuniculus; how it was run: as §1
[10] = Chemical stability in HCl/KCl solution at pH 1.3 assessed as parent compound remaining after 96 hrs by HPLC method; type: physicochemical; conditions: read-out: Stability; how it was run: as §1
[11] = Metabolic stability in […] assessed as parent compound remaining after 96 hrs by HPLC method; type: ADME, cell-free, Oryctolagus cuniculus; conditions: rabbit, plasma; read-out: Stability
[12] = Half life in borate buffer at pH 9.1 by HPLC method; type: physicochemical; how it was run: as §1
[13] = Half life in HCl/KCl solution at pH 1.3 by HPLC method; type: physicochemical; how it was run: as §1
[14] = Half life in human serum at 16 mg; type: ADME, organism-based
Influenza A virus [15] = assay: Antiviral activity against Influenza A virus (A/WSN/1933(H1N1)) infected in BALB/c mouse assessed as increase in mouse survival rate at 1.2 umol/kg/day administered intranasally for 5 days and measured at day 21 relative to control; type: functional, organism-based
[16] = Half life in 50 mM phosphate buffer at pH 7.4 by HPLC method; type: physicochemical; how it was run: as §1
Influenza A virus [17] = assay: Antiviral activity against Influenza A virus (A/WSN/1933(H1N1)) infected in BALB/c mouse assessed as increase in mouse survival rate at 2.4 umol/kg/day administered intranasally for 5 days and measured at day 21 relative to control; type: functional, organism-based
How it was run: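 Female BALB/c mice (4–5 weeks old), 10 per group. Drug was given by intranasal instillation twice daily for 5 days at 2.4 μmol/kg/day, with half the dose at each administration. Mice were infected intranasally with 10 MLD50 of A/WSN/1933 (H1N1) under zoletil anaesthesia, 4 h after the first dose. PBS placebo on the same schedule. Survival was followed daily and curves compared by log-rank test.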

[18] = Chemical stability in acetate buffer at pH 4.1 assessed as parent compound remaining after 96 hrs by HPLC method; type: physicochemical; conditions: read-out: Stability; how it was run: as §1
[19] = Half life in acetate buffer at pH 4.1 by HPLC method; type: physicochemical; how it was run: as §1

In the case of `CCOC(=O)C1=C[C@@H](OC(CC)CC)[C@H](NC(C)=O)[C@@H](N)C1`, the Activity (Influenza A virus [1]) is reported as “Active”.
`CCC(CC)O[C@@H]1C=C(P(=O)(O)O)C[C@H](NC(=N)N)[C@H]1NC(C)=O` gave an EC50 (Influenza A virus [2]) of 3.8 nM.
For `COc1ccc2cc([C@H](C)C(=O)/N=C(\N)N[C@H]3C=C(C(=O)O)O[C@@H]([C@H](O)[C@H](O)CO)[C@@H]3NC(C)=O)ccc2c1`, the EC50 (Influenza A virus [2]) was 140 nM, the survival at 1.2 µmol/kg (Influenza A virus [3]) was 70% and the CC50 at 48 h [4] was > 100000 nM. The half-life [5] was 67.7 h and the half-life [6] was 67.2 h.
Compound `CCCCCCCC(=O)/N=C(\N)N[C@H]1CC(C(=O)O)=C[C@@H](OC(CC)CC)[C@@H]1NC(C)=O` has an EC50 (Influenza A virus [2]) of 1 nM, a Drug uptake [7] of 1225 nM and a half-life [8] of 22.4 h. The half-life [9] was 96 h, the CC50 at 48 h [4] was > 100000 nM and the remaining at 96 h [10] was > 75%. The Activity (Influenza A virus [1]) was “Active”, the remaining at 96 h [11] was 55% and the half-life [12] was 18.1 h. For the same compound, the half-life [13] was > 96 h.
With `CC(=O)N[C@H]1[C@H]([C@H](O)[C@H](O)CO)OC(C(=O)O)=C[C@@H]1N=C(N)N` [ZANAMIVIR] the half-life [14] was 2 to 5 h and the CC50 at 48 h [4] was > 100000 nM.
With `CC(=O)N[C@H]1[C@H]([C@H](O)[C@H](O)CO)OC(C(=O)O)=C[C@@H]1NC(=N)N` [ZANAMIVIR] the EC50 (Influenza A virus [2]) was 27 nM and the Activity (Influenza A virus [15]) was “Active”.
With `CCC(CC)O[C@@H]1C=C(C(=O)O)C[C@H](N)[C@H]1NC(C)=O` [OSELTAMIVIR CARBOXYLATE] the EC50 (Influenza A virus [2]) was 16 nM and the CC50 at 48 h [4] was > 100000 nM.
In the case of `CCC(CC)O[C@@H]1C=C(C(=O)O)C[C@H](NC(=N)N)[C@H]1NC(C)=O`, the EC50 (Influenza A virus [2]) is reported as 7 nM and the CC50 at 48 h [4] is reported as > 100000 nM.
In the case of `CCC(CC)O[C@@H]1C=C(P(=O)(O)O)C[C@H](N/C(N)=N/C(=O)CSc2ccc3ccccc3c2)[C@H]1NC(C)=O`, the EC50 (Influenza A virus [2]) is reported as 0.8 nM.
In the case of `CCC(CC)O[C@@H]1C=C(C(=O)O)C[C@H](N/C(N)=N/C(=O)[C@@H](C)c2ccc3cc(OC)ccc3c2)[C@H]1NC(C)=O`, the EC50 (Influenza A virus [2]) is reported as 2 nM, the half-life [8] is reported as 81.4 h and the half-life [9] is reported as > 96 h. The CC50 at 48 h [4] was > 100000 nM, the half-life [16] was 64.9 h and the remaining at 96 h [10] was > 75%. The half-life [6] was 69.7 h, the remaining at 96 h [11] was 76% and the half-life [12] was 76.7 h. For the same compound, the half-life [13] was > 96 h.
With `CCCCCCCC(=O)/N=C(\N)N[C@H]1C=C(C(=O)O)O[C@@H]([C@H](O)[C@H](O)CO)[C@@H]1NC(C)=O` the Activity (Influenza A virus [17]) was “Active”, the EC50 (Influenza A virus [2]) was 90 nM and the remaining at 96 h [18] was > 75%. For the same compound, the half-life [19] was > 96 h, the survival at 1.2 µmol/kg (Influenza A virus [3]) was 100% and the CC50 at 48 h [4] was > 100000 nM. The half-life [16] was 39.2 h, the half-life [5] was 29.5 h and the remaining at 96 h [10] was > 75%. The half-life [6] was 56.8 h, the half-life [12] was 26.1 h and the half-life [13] was > 96 h.
